Reference: ChEMBL document CHEMBL1165965, “Synthesis and structure-activity relationships of 1,2,3,4-tetrahydropyrido[2,3-b]pyrazines as potent and selective inhibitors of the anaplastic lymphoma kinase” (Bioorg Med Chem, 2010)

Columns and labels:
[1] = target: MAP kinase-activated protein kinase 2 (Homo sapiens) (UniProt P49137); assay: Inhibition of MAPKAPK2 at 1 uM
[2] = system: Hepatocyte growth factor receptor (Homo sapiens), P08581 [M1250T]; assay: Inhibition of MET M1250T mutant at 1 uM
[3] = target: Myosin-IIIa (Homo sapiens) (UniProt Q8NEV4); assay: Inhibition of MYO3A at 1 uM
[4] = target: Mitogen-activated protein kinase 11 (Homo sapiens) (UniProt Q15759); assay: Inhibition of p38-beta at 1 uM
Sequence of Mitogen-activated protein kinase 11 (Homo sapiens) (Q15759 whole entry): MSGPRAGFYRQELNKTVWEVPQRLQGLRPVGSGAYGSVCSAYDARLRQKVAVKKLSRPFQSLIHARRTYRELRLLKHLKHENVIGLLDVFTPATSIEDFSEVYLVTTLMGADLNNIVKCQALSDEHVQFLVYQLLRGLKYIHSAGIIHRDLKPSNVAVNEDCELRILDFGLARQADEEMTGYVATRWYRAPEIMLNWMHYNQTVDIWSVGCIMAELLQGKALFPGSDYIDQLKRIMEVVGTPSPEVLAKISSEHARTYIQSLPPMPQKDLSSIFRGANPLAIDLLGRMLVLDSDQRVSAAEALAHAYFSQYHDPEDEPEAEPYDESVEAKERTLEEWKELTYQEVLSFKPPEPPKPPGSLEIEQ

[5] = target: T1, 3-phosphoinositide-dependent protein kinase 1 (Homo sapiens) (UniProt O15530); assay: Inhibition of PDPK1 at 1 uM
T1 sequence (whole entry): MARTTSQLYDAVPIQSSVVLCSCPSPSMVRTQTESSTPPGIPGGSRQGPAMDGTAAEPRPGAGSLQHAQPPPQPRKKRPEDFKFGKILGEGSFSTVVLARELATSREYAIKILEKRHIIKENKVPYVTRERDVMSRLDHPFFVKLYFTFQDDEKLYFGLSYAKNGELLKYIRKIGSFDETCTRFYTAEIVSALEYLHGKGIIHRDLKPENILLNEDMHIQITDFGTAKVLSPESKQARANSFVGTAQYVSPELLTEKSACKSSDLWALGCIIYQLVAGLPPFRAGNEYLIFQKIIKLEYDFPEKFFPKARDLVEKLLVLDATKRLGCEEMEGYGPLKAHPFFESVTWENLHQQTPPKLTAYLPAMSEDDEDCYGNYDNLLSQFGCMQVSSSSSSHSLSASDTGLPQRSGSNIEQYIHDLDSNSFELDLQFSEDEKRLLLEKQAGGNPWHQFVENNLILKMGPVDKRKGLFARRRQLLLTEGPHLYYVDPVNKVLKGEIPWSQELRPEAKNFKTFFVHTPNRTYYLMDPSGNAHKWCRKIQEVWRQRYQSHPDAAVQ

[6] = target: RAF proto-oncogene serine/threonine-protein kinase (Homo sapiens) (UniProt P04049); assay: Inhibition of RAF1 at 1 uM
Sequence of RAF proto-oncogene serine/threonine-protein kinase (Homo sapiens) (P04049 whole entry): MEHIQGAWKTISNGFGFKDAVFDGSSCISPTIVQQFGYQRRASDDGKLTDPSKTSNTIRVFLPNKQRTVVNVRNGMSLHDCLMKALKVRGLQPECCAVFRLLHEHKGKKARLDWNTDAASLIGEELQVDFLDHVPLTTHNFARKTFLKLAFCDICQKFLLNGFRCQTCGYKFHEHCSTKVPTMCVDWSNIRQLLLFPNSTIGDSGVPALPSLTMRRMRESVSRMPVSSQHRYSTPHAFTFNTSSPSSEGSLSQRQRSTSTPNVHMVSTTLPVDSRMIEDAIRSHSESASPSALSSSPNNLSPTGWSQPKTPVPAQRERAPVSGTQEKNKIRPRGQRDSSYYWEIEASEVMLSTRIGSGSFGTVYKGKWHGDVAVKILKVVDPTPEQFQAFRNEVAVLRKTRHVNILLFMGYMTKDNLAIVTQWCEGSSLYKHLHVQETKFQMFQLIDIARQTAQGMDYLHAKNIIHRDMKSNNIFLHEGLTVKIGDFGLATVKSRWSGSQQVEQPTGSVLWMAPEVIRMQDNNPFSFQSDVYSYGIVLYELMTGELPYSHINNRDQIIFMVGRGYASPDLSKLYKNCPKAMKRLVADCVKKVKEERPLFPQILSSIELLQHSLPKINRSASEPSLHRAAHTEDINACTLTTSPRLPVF

[7] = target: Serine/threonine-protein kinase SIK1 (Homo sapiens) (UniProt P57059); assay: Inhibition of SIK at 1 uM
Sequence of Serine/threonine-protein kinase SIK1 (Homo sapiens) (P57059 whole entry): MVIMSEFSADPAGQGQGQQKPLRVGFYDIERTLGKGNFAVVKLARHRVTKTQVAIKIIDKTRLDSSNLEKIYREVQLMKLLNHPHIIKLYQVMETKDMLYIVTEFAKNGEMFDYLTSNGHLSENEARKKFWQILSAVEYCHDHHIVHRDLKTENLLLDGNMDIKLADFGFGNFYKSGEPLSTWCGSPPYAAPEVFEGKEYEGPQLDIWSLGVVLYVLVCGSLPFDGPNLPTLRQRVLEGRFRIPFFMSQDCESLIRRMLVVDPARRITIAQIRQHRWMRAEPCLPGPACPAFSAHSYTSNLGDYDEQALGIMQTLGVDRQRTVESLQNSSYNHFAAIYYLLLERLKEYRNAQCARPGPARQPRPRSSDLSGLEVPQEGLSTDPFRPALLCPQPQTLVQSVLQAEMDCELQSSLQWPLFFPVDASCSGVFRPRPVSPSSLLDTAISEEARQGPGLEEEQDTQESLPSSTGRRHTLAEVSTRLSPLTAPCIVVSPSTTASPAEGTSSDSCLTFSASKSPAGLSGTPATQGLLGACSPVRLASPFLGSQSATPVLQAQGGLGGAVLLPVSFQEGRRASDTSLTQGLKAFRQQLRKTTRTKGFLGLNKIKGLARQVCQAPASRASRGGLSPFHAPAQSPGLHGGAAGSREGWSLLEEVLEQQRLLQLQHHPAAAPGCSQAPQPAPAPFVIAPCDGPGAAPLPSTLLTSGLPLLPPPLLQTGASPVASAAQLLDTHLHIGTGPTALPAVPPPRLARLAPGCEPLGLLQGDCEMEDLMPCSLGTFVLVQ

[8] = target: NT-3 growth factor receptor (Homo sapiens) (UniProt Q16288); assay: Inhibition of TRKC at 1 uM
Sequence of NT-3 growth factor receptor (Homo sapiens) (Q16288 32-839 limits assumed): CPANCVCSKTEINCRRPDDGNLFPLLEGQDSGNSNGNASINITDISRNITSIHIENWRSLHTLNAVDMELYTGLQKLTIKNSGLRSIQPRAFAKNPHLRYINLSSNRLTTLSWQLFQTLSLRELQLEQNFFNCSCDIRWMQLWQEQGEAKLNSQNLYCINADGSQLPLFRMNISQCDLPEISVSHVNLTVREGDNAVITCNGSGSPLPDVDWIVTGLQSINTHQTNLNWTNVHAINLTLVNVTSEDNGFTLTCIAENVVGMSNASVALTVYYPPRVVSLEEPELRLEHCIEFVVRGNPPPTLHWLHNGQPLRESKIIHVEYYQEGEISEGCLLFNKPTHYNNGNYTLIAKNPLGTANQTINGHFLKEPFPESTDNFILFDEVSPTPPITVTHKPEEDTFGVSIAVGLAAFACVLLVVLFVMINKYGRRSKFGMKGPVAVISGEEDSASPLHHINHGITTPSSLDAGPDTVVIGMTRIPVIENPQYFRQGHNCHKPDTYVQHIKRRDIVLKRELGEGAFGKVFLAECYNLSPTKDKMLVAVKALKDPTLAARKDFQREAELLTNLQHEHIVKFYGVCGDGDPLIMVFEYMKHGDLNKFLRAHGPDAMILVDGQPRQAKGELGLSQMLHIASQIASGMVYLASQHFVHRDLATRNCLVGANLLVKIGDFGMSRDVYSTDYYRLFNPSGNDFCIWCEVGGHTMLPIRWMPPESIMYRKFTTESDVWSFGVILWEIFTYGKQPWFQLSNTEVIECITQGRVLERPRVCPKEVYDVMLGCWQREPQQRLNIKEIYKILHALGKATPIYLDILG

[9] = system: Tyrosine-protein kinase ABL1 (Homo sapiens), P00519 [T315I]; assay: Inhibition of ABL1 T315I mutant at 1 uM
In short: (§1)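 Ambit KINOMEscan screen at a single concentration across a 250–400 kinase panel, recorded as percent inhibition. Selectivity was expressed as S(90), the fraction of kinases inhibited >90%.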

[10] = target: T2, Serine/threonine-protein kinase BRSK1 (Homo sapiens) (UniProt Q8TDC3); assay: Inhibition of BRSK1 at 1 uM; in short: as §1
T2 sequence (whole entry): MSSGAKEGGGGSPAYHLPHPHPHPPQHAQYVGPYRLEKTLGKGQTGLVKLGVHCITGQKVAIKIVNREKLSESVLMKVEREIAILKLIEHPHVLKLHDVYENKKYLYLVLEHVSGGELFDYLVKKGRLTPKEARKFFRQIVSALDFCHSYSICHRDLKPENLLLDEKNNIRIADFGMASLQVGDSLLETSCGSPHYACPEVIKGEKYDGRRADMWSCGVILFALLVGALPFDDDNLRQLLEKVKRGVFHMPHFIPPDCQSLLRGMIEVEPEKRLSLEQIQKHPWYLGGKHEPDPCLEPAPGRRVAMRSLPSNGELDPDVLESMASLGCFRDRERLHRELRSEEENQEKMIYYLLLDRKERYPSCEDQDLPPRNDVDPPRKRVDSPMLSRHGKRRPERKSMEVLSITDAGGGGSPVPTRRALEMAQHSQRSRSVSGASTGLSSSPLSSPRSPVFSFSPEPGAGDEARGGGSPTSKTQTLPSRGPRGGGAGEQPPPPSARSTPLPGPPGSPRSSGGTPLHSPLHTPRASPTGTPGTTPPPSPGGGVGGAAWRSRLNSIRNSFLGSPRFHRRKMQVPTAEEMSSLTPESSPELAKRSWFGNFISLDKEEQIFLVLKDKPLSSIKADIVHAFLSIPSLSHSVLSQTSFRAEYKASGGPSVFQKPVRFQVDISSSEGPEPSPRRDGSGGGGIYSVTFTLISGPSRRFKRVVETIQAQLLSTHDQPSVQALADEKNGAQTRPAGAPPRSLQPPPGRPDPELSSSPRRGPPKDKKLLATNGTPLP

[11] = target: Receptor-type tyrosine-protein kinase FLT3 (Homo sapiens) (UniProt P36888); assay: Inhibition of FLT3 at 1 uM
Sequence of Receptor-type tyrosine-protein kinase FLT3 (Homo sapiens) (P36888 whole entry): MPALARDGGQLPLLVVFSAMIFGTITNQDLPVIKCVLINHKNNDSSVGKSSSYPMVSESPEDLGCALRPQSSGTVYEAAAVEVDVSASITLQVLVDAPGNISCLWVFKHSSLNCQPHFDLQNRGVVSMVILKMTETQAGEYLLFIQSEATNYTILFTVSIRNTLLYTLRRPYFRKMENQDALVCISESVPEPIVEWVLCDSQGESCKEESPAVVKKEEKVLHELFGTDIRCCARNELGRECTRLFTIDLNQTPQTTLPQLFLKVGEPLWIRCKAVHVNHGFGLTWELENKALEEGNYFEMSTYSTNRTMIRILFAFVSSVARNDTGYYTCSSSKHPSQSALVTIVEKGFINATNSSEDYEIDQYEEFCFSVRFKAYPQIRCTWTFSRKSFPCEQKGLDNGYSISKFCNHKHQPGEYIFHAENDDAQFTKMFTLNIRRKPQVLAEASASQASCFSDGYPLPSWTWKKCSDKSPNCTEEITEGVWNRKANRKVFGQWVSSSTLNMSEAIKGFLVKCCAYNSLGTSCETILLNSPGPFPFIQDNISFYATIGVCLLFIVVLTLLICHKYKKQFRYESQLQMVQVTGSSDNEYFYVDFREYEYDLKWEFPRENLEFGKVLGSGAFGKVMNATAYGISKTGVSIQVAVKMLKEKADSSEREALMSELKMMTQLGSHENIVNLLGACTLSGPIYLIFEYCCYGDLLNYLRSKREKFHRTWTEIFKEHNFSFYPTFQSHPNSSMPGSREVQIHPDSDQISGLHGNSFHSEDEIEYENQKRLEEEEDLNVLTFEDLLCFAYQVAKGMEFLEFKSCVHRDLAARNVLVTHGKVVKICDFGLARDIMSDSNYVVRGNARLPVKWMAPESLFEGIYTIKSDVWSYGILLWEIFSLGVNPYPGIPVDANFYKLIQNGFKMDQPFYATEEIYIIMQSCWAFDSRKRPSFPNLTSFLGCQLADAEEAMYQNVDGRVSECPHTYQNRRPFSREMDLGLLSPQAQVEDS
In short: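 Single-concentration screen on the Ambit KINOMEscan platform, run against a panel of 250–400 kinases. Per-kinase inhibition was also summarized as S(90), the fraction of kinases inhibited by more than 90%.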

Sequence of Hepatocyte growth factor receptor (Homo sapiens), P08581 [M1250T] (P08581 whole entry M1250T): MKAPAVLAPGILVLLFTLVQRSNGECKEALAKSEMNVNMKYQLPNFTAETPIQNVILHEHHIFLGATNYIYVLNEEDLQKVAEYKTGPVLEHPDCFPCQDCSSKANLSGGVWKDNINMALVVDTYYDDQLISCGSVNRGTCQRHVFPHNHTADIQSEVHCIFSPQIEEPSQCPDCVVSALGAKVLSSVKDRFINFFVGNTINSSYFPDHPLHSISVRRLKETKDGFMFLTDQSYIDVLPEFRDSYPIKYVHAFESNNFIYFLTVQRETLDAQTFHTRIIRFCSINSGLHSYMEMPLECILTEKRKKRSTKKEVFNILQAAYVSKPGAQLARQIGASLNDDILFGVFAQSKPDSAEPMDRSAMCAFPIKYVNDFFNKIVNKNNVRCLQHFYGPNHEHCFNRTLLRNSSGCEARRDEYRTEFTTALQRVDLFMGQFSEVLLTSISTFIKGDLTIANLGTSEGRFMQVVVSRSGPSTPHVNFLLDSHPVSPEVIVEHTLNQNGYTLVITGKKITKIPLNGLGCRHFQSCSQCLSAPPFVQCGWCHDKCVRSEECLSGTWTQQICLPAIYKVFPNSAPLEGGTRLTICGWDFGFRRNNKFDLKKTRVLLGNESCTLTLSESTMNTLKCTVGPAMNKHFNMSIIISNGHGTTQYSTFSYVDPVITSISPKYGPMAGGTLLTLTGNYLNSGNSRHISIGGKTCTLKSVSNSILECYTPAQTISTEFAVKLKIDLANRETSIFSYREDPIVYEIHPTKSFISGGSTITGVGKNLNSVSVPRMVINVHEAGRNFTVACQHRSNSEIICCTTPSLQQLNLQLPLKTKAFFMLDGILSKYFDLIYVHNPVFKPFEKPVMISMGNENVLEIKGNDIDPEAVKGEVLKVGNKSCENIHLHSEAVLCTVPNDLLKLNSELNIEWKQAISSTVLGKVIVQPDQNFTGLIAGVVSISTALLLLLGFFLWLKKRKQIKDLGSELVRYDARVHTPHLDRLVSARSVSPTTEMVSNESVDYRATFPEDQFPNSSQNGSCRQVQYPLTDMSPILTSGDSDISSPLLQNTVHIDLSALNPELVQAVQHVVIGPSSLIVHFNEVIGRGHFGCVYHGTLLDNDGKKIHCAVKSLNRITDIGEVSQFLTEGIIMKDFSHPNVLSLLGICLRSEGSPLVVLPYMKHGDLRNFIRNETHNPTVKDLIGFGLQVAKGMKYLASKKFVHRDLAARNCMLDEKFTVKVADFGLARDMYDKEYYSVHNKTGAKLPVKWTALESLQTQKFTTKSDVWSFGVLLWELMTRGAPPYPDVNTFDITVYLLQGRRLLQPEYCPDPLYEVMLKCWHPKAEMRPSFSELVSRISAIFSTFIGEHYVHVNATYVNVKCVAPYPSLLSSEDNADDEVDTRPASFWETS

SMILES | inhibition [1] [%] | inhibition [2] [%] | inhibition [3] [%] | inhibition [4] [%] | inhibition [5] [%] | inhibition [6] [%] | inhibition [7] [%] | inhibition [8] [%] | inhibition [9] [%] | inhibition [10] [%] | inhibition [11] [%]
CN1CCN(c2ccc(-c3cnc4c(c3)N(Cc3cc(F)ccc3F)CCN4)cn2)CC1 | < 50 | < 50 | < 50 | < 50 | < 50 | < 50 | < 50 | < 50 | 80.4 | < 50 | 64
O=C(c1ccc(-c2cnc3c(c2)N(Cc2cc(Cl)ccc2C(F)(F)F)CCN3)cc1)N1CCC(N2CCCC2)CC1 |  |  |  | < 50 | < 50 | < 50 | 81.6 | < 50 | 83.2 | < 50 | 99.3
O=C(c1ccc(-c2cnc3c(c2)N(Cc2cc(Cl)ccc2C(F)(F)F)CCN3)cc1)N1CCCCC1 |  |  |  | < 50 | < 50 | < 50 | < 50 | < 50 | < 50 | < 50 | < 50
CN1CCN(c2ccc(-c3cnc4c(c3)N(Cc3c(F)ccc(F)c3Cl)CCN4)cn2)CC1 | < 50 | 82 | < 50 | < 50 | < 50 | < 50 | < 50 | < 50 | 95 | < 50 | < 50
COC1CCN(C(=O)c2ccc(-c3cnc4c(c3)N(Cc3cc(Cl)ccc3C(F)(F)F)CCN4)cc2)CC1 |  |  |  | < 50 | < 50 | < 50 | < 50 | < 50 | < 50 | < 50 | 80.7
O=C(O)c1ccc(-c2cnc3c(c2)N(Cc2cc(Cl)ccc2C(F)(F)F)CCN3)cc1 |  |  |  | < 50 | < 50 | < 50 | < 50 | < 50 |  | < 50 | < 50
CC(=O)N1CCN(c2cc(-c3cnc4c(c3)N(Cc3cc(Cl)ccc3C(F)(F)F)CCN4)ccn2)CC1 | < 50 | < 50 | < 50 | < 50 | < 50 | < 50 | < 50 | < 50 | < 50 | < 50 | 83
FC(F)(F)c1ccc(Cl)cc1CN1CCNc2ncc(-c3ccnc(N4CCNCC4)c3)cc21 | < 50 | 86 | < 50 | < 50 | < 50 | < 50 | < 50 | < 50 | < 50 | < 50 | 95
CN1CCN(c2ccc(-c3cnc4c(c3)N(Cc3cc(Cl)ccc3C(F)(F)F)CCN4)cn2)CC1 | < 50 | < 50 | < 50 | < 50 | < 50 | < 50 | < 50 | < 50 | < 50 | < 50 | 88
CN1CCN(c2ccc(-c3cnc4c(c3)N(Cc3cc(Cl)ccc3Cl)CCN4)cn2)CC1 | < 50 | < 50 | < 50 | < 50 | < 50 | < 50 | < 50 | < 50 | < 50 | < 50 | 90
